Screening results as filed in PubChem.
In the library only some 2.9% were active in any assay of this set; here they are far more common.
OX1R antag-1 = OX1R (human) antagonism. inhibition, % at 6.6 µM. 330,000 tested, 1.8% active. OX1R-expressing cells, FRET antagonist read-out. AID 485270. O43613; in the data active means inhibition mostly above about 38%, no sharp cut-off; inactive means mostly below about 40%
Target sequence (O43613 whole entry, looked up): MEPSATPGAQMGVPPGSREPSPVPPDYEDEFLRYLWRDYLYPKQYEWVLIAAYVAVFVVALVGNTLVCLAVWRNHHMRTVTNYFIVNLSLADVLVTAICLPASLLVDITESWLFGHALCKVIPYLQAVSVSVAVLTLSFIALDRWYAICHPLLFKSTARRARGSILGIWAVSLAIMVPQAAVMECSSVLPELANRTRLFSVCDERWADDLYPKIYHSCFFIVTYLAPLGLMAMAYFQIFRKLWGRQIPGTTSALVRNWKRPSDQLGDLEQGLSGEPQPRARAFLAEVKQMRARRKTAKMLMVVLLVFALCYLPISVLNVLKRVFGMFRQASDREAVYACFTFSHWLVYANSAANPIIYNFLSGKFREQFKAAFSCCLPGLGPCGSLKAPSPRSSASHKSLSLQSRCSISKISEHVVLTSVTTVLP
M1 PAM parental = M1 PAM counterscreen hit in parental CHO-K1 cells | ATP EC20, Fluo-8 calcium fluorescence; 0% at ATP EC20, 100% at ATP max | activation, % at 3 µM | 360,000 tested, 0.02% active;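 active means activation above the run cutoff, the mean activation of all test compounds plus 3 SD, cut at about 40% in these data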;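 further: peak over basal fluorescence ratio in a 140 s read after ATP addition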
OX1R antag-2 = antagonists of human orexin 1 receptor. CHO/OX1R cells, Fluo-8 calcium fluorescence, orexin A. inhibition, % at 5 µM. 330,000 tested, 0.43% active;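 active means inhibition above its plate's threshold, mean inhibition of all tested compounds on the plate plus 3 SD, cut at about 37% in these data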
CHO-K1 Ca ag = nonselective activator or artifact in parental CHO-K1 cells. Fluo-8 calcium fluorescence; scaled to maximal ATP response, vehicle zero. activation, % at 3 µM. 360,000 tested, 0.48% active. AID 602248; in the data active means activation above about 15%;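 further: untransfected CHO-K1 host cells lacking M1 receptor as counterscreen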
CHO parental Ca = counter-screen: ATP calcium response change in parental CHO cells. inhibition, % at 5.6 µM. parental CHO-K1, ATP-induced calcium, Fluo-8 fluorescence. 330,000 tested, 0.63% active. AID 463079;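 active means inhibition above that plate's mean sample inhibition plus 3 SD, cut at about 26% in these data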
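Measured by: calcium-sensitive Fluo-8 fluorescence / Test system: CHO parental line / Controls: ATP-challenged DMSO wells low, unchallenged DMSO wells high / Measure: % inhibition / Compound: single nominal dose of 5.6 µM per compound / Replicates: single well per compound, no replicates / Reagent: ATP as calcium-mobilizing challenge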
CHO-K1 Ca antag = counter-screen for M1 antagonists: effect in parental CHO-K1 cells | inhibition, % at 3 µM | ATP-induced calcium, Fluo-8 fluorescence | AID 602250 | 360,000 tested, 0.6% active;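 active means inhibition above a per-plate cutoff, the plate's mean sample inhibition plus 3 SD, cut at about 24% in these data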
Large screens that a line does not name were inactive.

c1ccc2c(c1)oc1c(Nc3ccc4c(c3)OCCO4)ncnc12	OX1R antag-1 72
CCCCN1C(=O)/C(=C/C=C2\SCCN2C)SC1=S	CHO-K1 Ca ag 16 (no result: OX1R antag-1, OX1R antag-2, CHO parental Ca)
CCOC(=O)C1(CCOC)CCN(Cc2ccncc2)CC1	none
Cc1csc2c(N3CCN(C(=S)Nc4ccc(F)cc4F)CC3)ncnc12	CHO-K1 Ca ag 23, CHO parental Ca 39
O=C(NCc1ccccc1F)C12CC3CC(CC(C3)C1)C2	none
COc1cc(C(=O)NCC(=O)Nc2ccc(F)c(F)c2)ccc1OCC(=O)N1CCOCC1	none
Cc1cccc(CNC(=O)C2CCC(=O)N(CCCc3ccccc3)C2)c1 (centres undefined)	none (no result: OX1R antag-1, OX1R antag-2, CHO parental Ca)
COCc1ccc(C(=O)NCC2(N3CCCCC3)CCCCC2)cc1	CHO-K1 Ca ag 15.6
Nc1nc(-c2ccccc2)[nH]c(=O)c1N=O	OX1R antag-1 58
NC(=O)c1ccc(SCC(=O)OCC(=O)NC2CCCCCCC2)c([N+](=O)[O-])c1	OX1R antag-1 30
O=C1NC(=Nc2ccc(O)cc2)S/C1=C/c1ccco1	none
COc1cc(Cn2c3ccc(NC(=O)CC(C)C(F)(F)F)cc3c(=O)n2C)ccc1F (centres undefined)	none (no result: OX1R antag-1, OX1R antag-2, CHO parental Ca)
COc1ccc(S(=O)(=O)Nc2cccc(S(=O)(=O)N3CCCCC3)c2)cc1	OX1R antag-1 49.6
C[C@H](O)[C@@H]1C(=O)N2CCc3ccc(-c4ccccc4)cc3[C@@H]2C[C@@H]1N(C)C(=O)Nc1cc(Cl)cc(Cl)c1	none (no result: OX1R antag-1, OX1R antag-2, CHO parental Ca)
COc1cc(/C=N/Nc2nc(C)nc3c2cnn3-c2ccccc2)ccc1O	none (no result: OX1R antag-1, OX1R antag-2, CHO parental Ca)
CCOC(=O)c1c(-c2ccc(Cl)cc2)csc1NC(=O)CNCc1ccco1	none
O=C(OCn1ncc(Cl)c(Cl)c1=O)c1ccc(F)cc1	CHO parental Ca 32 (no result: M1 PAM parental, CHO-K1 Ca ag, CHO-K1 Ca antag)
COc1ccc(C(C)=O)cc1COC(=O)CNC(=O)c1ccc(F)cc1	none
O=C(Nc1ccc(C(=O)O)cc1)/C(=C\c1ccc([N+](=O)[O-])cc1)NC(=O)c1ccc(Br)cc1	CHO-K1 Ca antag 28
COc1cccc(CNc2ccc(C)c(Cl)c2)c1	CHO-K1 Ca ag 16.6
COc1cccc(OCC(=O)Nc2ccccc2NC(C)=O)c1	none
COc1ccc(-c2cc3nc(-c4ccccc4)cc(N4CCC(O)CC4)n3n2)cc1	none
CC(=O)c1ccc(Nc2ncnc3ccc(Br)cc23)cc1	none (no result: OX1R antag-1, OX1R antag-2, CHO parental Ca)
CCC(NC(=S)NCc1ccc(F)cc1)c1ccc(C(C)C)cc1 (centres undefined)	CHO parental Ca 42
O=C(CCCc1nc(-c2ccc(Cl)cc2)no1)NC1CCCC1	CHO-K1 Ca ag 17, CHO parental Ca 48
O=C1/C(=C\c2cccc([N+](=O)[O-])c2O)SC(=S)N1Cc1ccccc1	none
O=c1[nH]c2ccc(S(=O)(=O)N3CCC(Cc4ccccc4)CC3)cc2o1	CHO-K1 Ca antag 24
Cc1cc(NC(=O)c2csc([C@@H]3O[C@H](CO)[C@H](O)[C@H](O)[C@H]3O)n2)n(C)n1	none (no result: OX1R antag-1, OX1R antag-2, CHO parental Ca)
O=[N+]([O-])c1cc(Cl)c2cccnc2c1O	none
O=[N+]([O-])c1ccc(Oc2ccc(S(=O)(=O)Nc3ccccc3)cc2)cc1	OX1R antag-2 50, CHO-K1 Ca ag 19, CHO-K1 Ca antag 29
CCCN(CCC)CC(O)CN(c1ccccc1)S(=O)(=O)c1ccc(C)cc1 (centres undefined)	none
CCN(CC)C(=O)Cn1cc(C(=O)C(=O)NCCc2c[nH]c3ccccc23)c2ccccc21	OX1R antag-1 46
CCN(CC)S(=O)(=O)c1ccc(NC(=O)CCNC(=O)c2ccccc2)cc1	none (no result: OX1R antag-1, OX1R antag-2, CHO parental Ca)
CC1Cc2ccccc2N1S(=O)(=O)c1cccc(C(=O)N2Cc3ccccc3CC2C(N)=O)c1 (centres undefined)	none
O=C(Cn1cnc2ccccc21)N1CCc2ccccc21	CHO-K1 Ca antag 28.1
COc1cc(/C=C2/SC(=S)N(Cc3ccccc3)C2=O)cc(Cl)c1O	OX1R antag-2 95, CHO parental Ca 67
CCOc1ccc(-c2nn3c(-c4ccccc4)nnc3s2)cc1	OX1R antag-1 64
CC(NC(=O)COC(=O)c1cc(Cl)nc(Cl)c1)c1ccccc1 (centres undefined)	CHO-K1 Ca ag 23
Cc1cc(NC2CCCCC2)nc(NCc2ccccc2)n1	CHO-K1 Ca ag 15, CHO parental Ca 36
